The test system of assay [1] is Escherichia coli. The assay can be described thus: Inhibition of intrinsic ATPase activity of Escherichia coli SecA expressed in Escherichia coli BL21.19 cells assessed as hydrolysis of ATP at 200 uM after 2 hrs by malachite green colorimetric method. The procedure, abridged:
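Single-concentration screen: compound at 200 µM with His-tagged ecSecA at 0.5 µM (50 µg/ml) and 100 µM ATP, 37 °C, 2 h. Buffer was 50 mM Tris–HCl, 50 mM KCl, 5 mM MgCl2, 0.4 mg/ml BSA, pH 8.0. Free Pi was detected with malachite green reagent (20 min rt, absorbance 660 nm).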

The subject of assay [2] is Escherichia coli. Nature of the assay: Mixed-type inhibition of ATPase activity of Escherichia coli SecA expressed in Escherichia coli BL21.19 cells assessed as hydrolysis of ATP after 2 hrs using MM equation at 25 to 200 uM by malachite green colorimetric method.
The nature of assay [3]: Inhibition of intrinsic ATPase activity of Escherichia coli SecA expressed in Escherichia coli BL21.19 cells assessed as hydrolysis of ATP after 2 hrs by malachite green colorimetric method. The procedure, abridged:
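Recombinant His-tagged ecSecA at 0.5 µM (50 µg/ml) was incubated at 37 °C with 100 µM ATP and compound (0–200 µM) for 2 h. Buffer was 50 mM Tris–HCl, 50 mM KCl, 5 mM MgCl2, 0.4 mg/ml BSA, pH 8.0. Released Pi was read with malachite green (20 min rt, 660 nm). Rates were taken relative to no-compound, and IC50 was fitted by nonlinear regression from three independent experiments.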

Assay [4] can be described thus: Inhibition of ATPase activity of Escherichia coli SecA expressed in Escherichia coli BL21.19 cells assessed as hydrolysis of ATP after 2 hrs using Dixon plot analysis by malachite green colorimetric method.
In the next assay the test system is Staphylococcus aureus. The assay can be described thus: Inhibition of intrinsic ATPase activity of Staphylococcus aureus SecA expressed in Escherichia coli BL21.19 cells assessed as hydrolysis of ATP after 2 hrs by malachite green colorimetric method. To be noted: dose or concentration not given here. The procedure, abridged:
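His-tagged saSecA1 at 4 µM (400 µg/ml) was incubated at 28 °C for 2 h with 100 µM ATP. Buffer was 50 mM HEPES, 50 mM KCl, 2 mM MgCl2, 0.4 mg/ml BSA, pH 7.5. Liberated Pi was quantified with malachite green (20 min room temperature, 660 nm).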

The record followed here is ChEMBL document CHEMBL1641421, “Synthesis of novel 5-amino-thiazolo[4,5-d]pyrimidines as E. coli and S. aureus SecA inhibitors” (Bioorg Med Chem, 2011).

The structures appear in SMILES notation. The source made the active and inactive calls. No cut-off for these calls is given here.

Usually inhibition stands for the share of the control response that was lost under treatment. One may read the IC50 as the concentration that inhibits the measured activity by half. As usually defined, the Ki is the equilibrium dissociation constant of an inhibitor or competing ligand from its target.

For the molecule `COCCNc1nc2nc(N)nc(N3CCOCC3)c2s1`, the result in the assay on Escherichia coli [1] was Active. With `Nc1nc(N2CCN(C(=O)COc3ccc(Cl)cc3)CC2)c2sc(-c3ccc(F)cc3)nc2n1`, the inhibition with Escherichia coli [1] worked out at 50%. In the case of `Nc1nc(-c2ccc(F)cc2)c2sc(N3CCN(C(=O)COc4ccc(Cl)cc4)CC3)nc2n1`, the inhibition entry in the assay on Escherichia coli [2] is “Active”. In addition, the half-maximal inhibitory concentration (IC50) in assay [3] stood at 135 µM. In the assay with Escherichia coli [1], the inhibition turned out to be 76%. The Ki in assay [4] amounted to 60 µM.

Consider `Nc1nc(N2CCOCC2)c2sc(C#Cc3ccccc3)nc2n1`, for which the inhibition with Staphylococcus aureus came out at 40%. Besides, the result in the assay with Escherichia coli [1] was Active.

On to `Nc1nc(-c2ccc(F)cc2)c2sc(N3CCNCC3)nc2n1`, for which, in the assay with Escherichia coli [1], the inhibition worked out at 35%. Same read-out and setting: the result for `COCCNc1nc2nc(N)nc(-c3ccc(F)cc3)c2s1` reads 50%.

With `Nc1nc(N2CCOCC2)c2sc(-c3ccc(F)cc3)nc2n1`, the outcome in the assay with Escherichia coli [1] was Active. Take `CC(=O)N1CCN(c2nc(N)nc3nc(-c4ccc(F)cc4)sc23)CC1`: the inhibition with Escherichia coli [1] came out at 50%. Still for that read-out and setting: the result for `CC(C)(C)OC(=O)N1CCN(c2nc3nc(N)nc(-c4ccc(F)cc4)c3s2)CC1` reads 50%. In the case of `Cc1cccc(NC(=O)N2CCN(c3nc(N)nc4nc(-c5ccc(F)cc5)sc34)CC2)c1`, in the assay on Staphylococcus aureus, the inhibition was 40%. Consider `Cc1cccc(NC(=O)N2CCN(c3nc4nc(N)nc(-c5ccc(F)cc5)c4s3)CC2)c1`, for which the inhibition came out at 40% in the assay with Staphylococcus aureus and 50% with Escherichia coli [1]. With `Nc1nc(N2CCOCC2)c2sc(N3CCOCC3)nc2n1`, the result with Escherichia coli [1] was Active. On to `Nc1nc(N2CCOCC2)c2sc(/C=C/c3ccccc3)nc2n1`, for which the inhibition in the assay with Staphylococcus aureus was 40%; in the assay with Escherichia coli [1] it was 70%. For the same molecule, the IC50 in assay [3] stood at 197 µM.
